From ChEMBL document CHEMBL4014329, “Selective Inhibition of Escherichia coli RNA and DNA Topoisomerase I by Hoechst 33258 Derived Mono- and Bisbenzimidazoles” (J Med Chem, 2017)
Values after ≈ are worked out from the molar mass of the structure shown. Active and inactive are the calls of the source. The rule behind the calls is not given here.

What was measured:
Pseudomonas aeruginosa = assay: Antibacterial activity against Pseudomonas aeruginosa ATCC 27853 after 24 hrs by microbroth dilution method; assay type: functional; conditions: ATCC 27853, 24 h
Method in brief: (§1)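 Microbroth dilution per CLSI guidelines. Organisms grown in Mueller−Hinton broth at 37 °C with shaking to log phase, pelleted, resuspended in 0.85% saline to OD625 0.1. Final inoculum 5 × 10^5 CFU/mL; triplicate; 24 h at 37 °C. OD625 read; MIC = lowest concentration completely inhibiting growth versus untreated controls.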

Staphylococcus aureus [1] = assay: Antibacterial activity against Staphylococcus aureus ATCC 29213 after 24 hrs by microbroth dilution method; assay type: functional; conditions: ATCC 29213, 24 h; method in brief: as §1
Escherichia coli [2] = assay: Antibacterial activity against Escherichia coli K-12 after 24 hrs by microbroth dilution method; assay type: functional; conditions: K-12, 24 h; method in brief: as §1
Escherichia coli [3] = assay: Antibacterial activity against Escherichia coli ATCC 25922 after 24 hrs by microbroth dilution method; assay type: functional; conditions: ATCC 25922, 24 h; method in brief: as §1
Staphylococcus aureus [4] = assay: Antibacterial activity against Staphylococcus aureus ATCC 33591 after 24 hrs by microbroth dilution method; assay type: functional; conditions: ATCC 33591, 24 h; method in brief: as §1
DU-145 = assay: Cytotoxicity against human DU145 cells after 48 hrs by SRB assay; assay type: cell-based; conditions: for IC50: Homo sapiens, DU-145, 48 h; for Activity: human, du-145, 48 h
Method in brief: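 Cells cultured per ATCC protocols, seeded and grown 24 h (37 °C, 5% CO2), then treated in triplicate at final 20, 10, 5, 2.5, 1.25, 0.625 and 0.0625 μM for 48 h. Fixed with cold TCA (16% final, 4 °C, 1 h), stained with SRB in 1% acetic acid, dye solubilized in 10 mM Tris base, A560 read. IC50 derived; study in duplicate.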

Enterococcus faecalis = assay: Antibacterial activity against Enterococcus faecalis ATCC 29212 after 24 hrs by microbroth dilution method; assay type: functional; conditions: ATCC 29212, 24 h; method in brief: as §1
Staphylococcus aureus [5] = assay: Antibacterial activity against methicillin-resistant Staphylococcus aureus A960649 after 24 hrs by microbroth dilution method; assay type: functional; conditions: A960649, 24 h
Method in brief: (§2)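 Mueller-Hinton broth cultures grown at 37 °C with shaking to log phase, pelleted, resuspended in 0.85% saline to OD625 0.1. Broth microdilution per CLSI guidelines, final inoculum 5 × 10^5 CFU/mL, in triplicate, 24 h at 37 °C. Growth read as OD625. MIC is the lowest concentration giving complete growth inhibition versus untreated controls.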

Enterococcus faecium = assay: Antibacterial activity against Enterococcus faecium BM4105RF after 24 hrs by microbroth dilution method; assay type: functional; method in brief: as §2
Enterobacter cloacae = assay: Antibacterial activity against Enterobacter cloacae ATCC 13047 after 24 hrs by microbroth dilution method; assay type: functional; conditions: ATCC 13047, 24 h; method in brief: as §1
Escherichia coli [6] = assay: Inhibition of Escherichia coli RNA topoisomerase 1 using circular RNA as substrate up to 50 uM after 1.5 hrs by SDS-PAGE analysis
Method in brief: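 10 nM E. coli topoisomerase I premixed with reaction buffer and inhibitor diluted in DMSO, then circular RNA substrate added; 1.5 h incubation. Stopped with proteinase K/SDS/EDTA buffer. Trefoil RNA knot product separated from circular substrate on 15% TBE−urea gels and detected by phosphorimaging. DMSO-only control included.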

Klebsiella pneumoniae = assay: Antibacterial activity against Klebsiella pneumoniae NR15410 after 24 hrs by microbroth dilution method; assay type: functional; conditions: NR15410, 24 h; method in brief: as §1
Escherichia coli [7] = assay: Inhibition of Escherichia coli DNA gyrase using relaxed plasmid pBAD-GFPuv as substrate after 30 mins by agarose gel electrophoresis
Staphylococcus aureus [8] = assay: Antibacterial activity against methicillin-resistant Staphylococcus aureus 33591 after 24 hrs by microbroth dilution method; assay type: functional; conditions: Staphylococcus aureus, 33591, 24 h; method in brief: as §2
Acinetobacter baumannii = assay: Antibacterial activity against Acinetobacter baumannii ATCC 19606 after 24 hrs by microbroth dilution method; assay type: functional; conditions: ATCC 19606 = CIP 70.34 = JCM 6841, 24 h; method in brief: as §1
Shigella flexneri = assay: Antibacterial activity against Shigella flexneri 2457NR517 after 24 hrs by microbroth dilution method; assay type: functional; conditions: 2457NR517, 24 h; method in brief: as §2
[9] = system: Staphylococcus epidermidis; assay: Antibacterial activity against Staphylococcus epidermidis ATCC 12384 after 24 hrs by microbroth dilution method; assay type: functional; conditions: ATCC 12384, 24 h; method in brief: as §1
[10] = Inhibition of Escherichia coli DNA topoisomerase 1 using plasmid pBAD-GFPuv as substrate after 15 mins by agarose gel electrophoresis
Method in brief: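 E. coli topoisomerase I at 6 nM relaxing 150 ng supercoiled pBAD-GFPuv. 15 min at 37 °C, phenol-stopped, 1% agarose gel, ethidium stain. IC50 is the concentration leaving 50% DNA supercoiled; three independent determinations.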

[11] = Binding affinity to dA60.dT60 B-DNA duplex (unknown origin) assessed as induction of biphasic transition at <5 uM by UV-vis spectrophotometric analysis
[12] = Binding affinity to dA60.dT60 B-DNA duplex (unknown origin) assessed as change in melting temperature at 10 uM by UV-vis spectrophotometric analysis
Method in brief: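 UV melting of dA60·dT60 at 1 μM/duplex with compound at 10 μM. Buffer 10 mM sodium cacodylate, 0.1 mM EDTA, 100 mM NaCl, pH 7.0; duplex pre-annealed from 95 °C. Compound stocks in DMSO diluted into buffer. Heating at 0.2 °C/min, monitored at 260 nm, points every 1.0 °C; Tm taken from derivatives.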

Citrobacter freundii = assay: Antibacterial activity against Citrobacter freundii 4747CFAA after 24 hrs by microbroth dilution method; assay type: functional; method in brief: as §1
DNA topoisomerase 1 = target: T1, DNA topoisomerase 1 (Homo sapiens, UniProt P11387); assay: Inhibition of human DNA topoisomerase 1 using plasmid pBAD-GFPuv as substrate after 30 mins by agarose gel electrophoresis
T1 sequence (P11387 whole entry): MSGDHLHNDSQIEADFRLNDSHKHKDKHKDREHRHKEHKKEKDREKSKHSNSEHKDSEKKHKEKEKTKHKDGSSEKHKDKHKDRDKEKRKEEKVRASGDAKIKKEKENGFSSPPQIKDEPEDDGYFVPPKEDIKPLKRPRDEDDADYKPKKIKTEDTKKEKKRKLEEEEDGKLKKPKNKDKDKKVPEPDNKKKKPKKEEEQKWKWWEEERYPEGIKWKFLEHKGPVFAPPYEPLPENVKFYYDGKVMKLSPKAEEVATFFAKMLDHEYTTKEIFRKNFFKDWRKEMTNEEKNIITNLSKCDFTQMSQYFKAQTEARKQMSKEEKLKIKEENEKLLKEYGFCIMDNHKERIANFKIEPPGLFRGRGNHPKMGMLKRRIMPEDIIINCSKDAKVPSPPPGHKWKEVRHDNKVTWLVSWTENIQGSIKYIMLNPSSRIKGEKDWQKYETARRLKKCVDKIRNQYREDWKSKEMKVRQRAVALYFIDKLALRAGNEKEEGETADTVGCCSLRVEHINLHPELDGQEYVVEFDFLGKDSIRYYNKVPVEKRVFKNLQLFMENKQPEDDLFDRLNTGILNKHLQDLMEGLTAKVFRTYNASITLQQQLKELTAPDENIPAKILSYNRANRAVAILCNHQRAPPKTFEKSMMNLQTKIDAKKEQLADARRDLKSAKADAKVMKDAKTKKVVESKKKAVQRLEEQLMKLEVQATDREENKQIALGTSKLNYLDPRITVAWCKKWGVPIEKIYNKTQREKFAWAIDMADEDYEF

CN1CCN(c2ccc3nc(-c4ccc5nc(-c6ccc(O)cc6)[nH]c5c4)[nH]c3c2)CC1.Cl.Cl.Cl
MIC (Pseudomonas aeruginosa): 8 µg/mL | MIC (Staphylococcus aureus [1]): > 32 µg/mL | MIC (Escherichia coli [2]): 8 µg/mL | MIC (Escherichia coli [3]): 8 to 16 µg/mL | MIC (Staphylococcus aureus [4]): 16 to 32 µg/mL | IC50 (DU-145): > 10 µM | MIC (Enterococcus faecalis): 16 to 32 µg/mL

C#CCOCCCCOc1ccc(-c2nc3ccc(-c4nc5ccc(N6CCN(C)CC6)cc5[nH]4)cc3[nH]2)cc1
MIC (Pseudomonas aeruginosa): 16 µg/mL (≈ 29.9 µM) | MIC (Staphylococcus aureus [5]): 1 to 2 µg/mL (≈ 1.87 to 3.74 µM) | MIC (Enterococcus faecium): 1 to 2 µg/mL (≈ 1.87 to 3.74 µM) | MIC (Enterobacter cloacae): > 32 µg/mL | inhibition (Escherichia coli [6]): inactive | MIC (Klebsiella pneumoniae): > 32 µg/mL | MIC (Escherichia coli [3]): 8 to 16 µg/mL (≈ 15 to 29.9 µM) | Activity (DU-145): Toxic | inhibition (Escherichia coli [7]): inactive | MIC (Staphylococcus aureus [8]): 1 µg/mL (≈ 1.87 µM) | MIC (Acinetobacter baumannii): 8 µg/mL (≈ 15 µM) | MIC (Shigella flexneri): 4 µg/mL (≈ 7.48 µM) | MIC [9]: 4 µg/mL (≈ 7.48 µM)

C#CCOCCOCCOCCOCCOCCOCCOc1ccc(-c2nc3ccc(-c4nc5ccc(N6CCN(C)CC6)cc5[nH]4)cc3[nH]2)cc1
MIC (Pseudomonas aeruginosa): 16 to 32 µg/mL (≈ 22 to 44 µM) | MIC (Staphylococcus aureus [5]): > 32 µg/mL | MIC (Staphylococcus aureus [1]): 16 to 32 µg/mL (≈ 22 to 44 µM) | IC50 [10]: > 50 µM | MIC (Enterococcus faecium): ≥ 32 µg/mL | Activity [11]: Active | ΔTm [12]: 13.1 °C | MIC (Enterobacter cloacae): > 32 µg/mL | inhibition (Escherichia coli [6]): inactive | MIC (Citrobacter freundii): > 32 µg/mL | MIC (Klebsiella pneumoniae): > 32 µg/mL | MIC (Escherichia coli [2]): 2 to 4 µg/mL (≈ 2.75 to 5.5 µM) | MIC (Escherichia coli [3]): 16 to 32 µg/mL (≈ 22 to 44 µM) | MIC (Staphylococcus aureus [4]): 16 to 32 µg/mL (≈ 22 to 44 µM) | IC50 (DU-145): > 10 µM | MIC (Staphylococcus aureus [8]): > 32 µg/mL | MIC (Acinetobacter baumannii): > 32 µg/mL | MIC (Shigella flexneri): ≥ 32 µg/mL | MIC (Enterococcus faecalis): 16 to 32 µg/mL (≈ 22 to 44 µM) | MIC [9]: 16 to 32 µg/mL (≈ 22 to 44 µM)

C#CCOc1ccc(-c2nc3ccc(-c4nc5ccc(N6CCN(C)CC6)cc5[nH]4)cc3[nH]2)cc1
MIC (Pseudomonas aeruginosa): 16 µg/mL (≈ 34.6 µM) | MIC (Staphylococcus aureus [5]): 1 to 2 µg/mL (≈ 2.16 to 4.32 µM) | MIC (Enterococcus faecium): 1 to 2 µg/mL (≈ 2.16 to 4.32 µM) | MIC (Enterobacter cloacae): 32 µg/mL (≈ 69.2 µM) | inhibition (Escherichia coli [6]): inactive | MIC (Citrobacter freundii): 4 µg/mL (≈ 8.65 µM) | MIC (Klebsiella pneumoniae): > 32 µg/mL | MIC (Escherichia coli [3]): 8 µg/mL (≈ 17.3 µM) | Activity (DU-145): Toxic | inhibition (Escherichia coli [7]): inactive | MIC (Acinetobacter baumannii): > 32 µg/mL | MIC (Shigella flexneri): 1 to 2 µg/mL (≈ 2.16 to 4.32 µM) | MIC [9]: 1 to 2 µg/mL (≈ 2.16 to 4.32 µM)

CN1CCN(c2ccc3nc(-c4ccc(OCc5cn(CCCCN=[N+]=[N-])nn5)cc4)[nH]c3c2)CC1
MIC (Pseudomonas aeruginosa): 16 µg/mL (≈ 32.9 µM) | MIC (Staphylococcus aureus [5]): > 32 µg/mL | MIC (Staphylococcus aureus [1]): 16 to 32 µg/mL (≈ 32.9 to 65.8 µM) | IC50 [10]: 21.5 µM | MIC (Enterococcus faecium): > 32 µg/mL | Activity [11]: Active | ΔTm [12]: 0.5 °C | MIC (Enterobacter cloacae): > 32 µg/mL | inhibition (Escherichia coli [6]): inactive | MIC (Citrobacter freundii): > 32 µg/mL | MIC (Klebsiella pneumoniae): > 32 µg/mL | IC50 (DNA topoisomerase 1): > 50 µM | MIC (Escherichia coli [2]): 16 µg/mL (≈ 32.9 µM) | MIC (Escherichia coli [3]): 16 µg/mL (≈ 32.9 µM) | MIC (Staphylococcus aureus [4]): 16 µg/mL (≈ 32.9 µM) | MIC (Staphylococcus aureus [8]): > 32 µg/mL | MIC (Acinetobacter baumannii): > 32 µg/mL | MIC (Shigella flexneri): > 32 µg/mL | MIC (Enterococcus faecalis): 16 to 32 µg/mL (≈ 32.9 to 65.8 µM) | MIC [9]: > 32 µg/mL
